Cl transport mod – KCC2 (human) Cl- transport modulation; B-score of Tl+ flux slope (higher = more flux/activation; lower = inhibition) at 10 µM; Q9H2X9; KCC2 cells, thallium flux FluoZin-2 fluorescence; AID 1456; 190,000 compounds, 2.2% hits;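 active means thallium flux slope and its plate-corrected score both differing from the plate sample mean at a set confidence after two filtering rounds, in either direction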;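 further: slope of fluorescence scaled to starting intensity during 10 to 20 s after thallium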
Target sequence (Q9H2X9 whole entry, looked up): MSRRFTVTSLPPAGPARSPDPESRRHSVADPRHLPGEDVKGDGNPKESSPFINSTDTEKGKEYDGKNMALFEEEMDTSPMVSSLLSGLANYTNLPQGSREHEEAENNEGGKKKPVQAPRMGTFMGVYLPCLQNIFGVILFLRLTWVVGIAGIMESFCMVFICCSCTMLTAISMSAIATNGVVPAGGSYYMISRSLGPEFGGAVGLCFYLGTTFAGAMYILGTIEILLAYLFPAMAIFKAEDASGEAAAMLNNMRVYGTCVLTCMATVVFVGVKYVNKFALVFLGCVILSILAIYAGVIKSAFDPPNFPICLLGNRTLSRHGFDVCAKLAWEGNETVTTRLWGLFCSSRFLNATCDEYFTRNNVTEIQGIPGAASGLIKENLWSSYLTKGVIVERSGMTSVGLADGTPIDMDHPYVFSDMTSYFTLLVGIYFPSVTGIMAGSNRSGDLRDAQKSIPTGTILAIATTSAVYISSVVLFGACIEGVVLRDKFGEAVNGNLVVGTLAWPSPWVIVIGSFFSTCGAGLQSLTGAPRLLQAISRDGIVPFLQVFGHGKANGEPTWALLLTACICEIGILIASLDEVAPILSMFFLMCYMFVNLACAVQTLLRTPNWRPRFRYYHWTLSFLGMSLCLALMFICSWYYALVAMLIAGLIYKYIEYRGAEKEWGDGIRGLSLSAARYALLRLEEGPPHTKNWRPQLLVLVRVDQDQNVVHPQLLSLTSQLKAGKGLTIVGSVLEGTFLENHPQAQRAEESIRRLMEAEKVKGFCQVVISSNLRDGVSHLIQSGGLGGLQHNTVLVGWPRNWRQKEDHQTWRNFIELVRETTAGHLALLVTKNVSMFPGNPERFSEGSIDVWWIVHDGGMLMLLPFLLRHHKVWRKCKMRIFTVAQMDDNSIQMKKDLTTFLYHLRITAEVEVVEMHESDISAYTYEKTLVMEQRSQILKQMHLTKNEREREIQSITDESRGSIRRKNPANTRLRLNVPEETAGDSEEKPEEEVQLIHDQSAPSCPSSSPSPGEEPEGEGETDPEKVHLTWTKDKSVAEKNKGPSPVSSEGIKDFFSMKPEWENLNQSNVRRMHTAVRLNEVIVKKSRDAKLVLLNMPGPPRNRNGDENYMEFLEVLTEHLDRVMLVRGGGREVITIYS
WT yeast gro inh – growth inhibition of WT yeast, mitochondrial fusion screen; 190,000 compounds, 2.1% hits; inhibition, % at 10 µM; mitochondrial fusion phenotypic screen, WT strain; in the data active means inhibition above about 58%; tested in S. cerevisiae
ROMK primary – modulates human ROMK potassium channel activity; P48048; Tet-inducible ROMK, thallium flux fluorescence; actives lie on both sides; B-score at 10 µM; 130,000 compounds, 2% hits;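 active means signal ratio slope over the read window, or its plate-corrected B-score, at least 3 SD from the plate mean, either direction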;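 further: B-score of the F/F0 ratio slope over 7 to 12 s after thallium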
Diaph inh CS – inhibits diaphorase or chemically oxidizes, flagging diaphorase assay artifacts; diaphorase resazurin-to-resorufin fluorescence, NADH, 16 min; bacterial (C. kluyveri) enzyme, not human; inhibition, % at 20 µM; 190,000 compounds, 0.69% hits; AID 1217;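 active means primary screen inhibition at 20 µM above a set limit, cut at about 50% in these data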
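material = Clostridium kluyveri diaphorase enzyme | amount = 0.14 U/mL diaphorase, enzyme working solution | schedule = incubation 16 min, room temperature | detection = fluorescence of resorufin formed from resazurin, Ex 544/Em 590 nm | benchmarks = positive control minus NADH, DMSO neutral control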
Diaph act CS – activates diaphorase or chemically reduces, flagging diaphorase assay artifacts | activation factor at 20 µM | 190,000 compounds, 0.005% hits | Diaphorase/resazurin coupled assay, resorufin fluorescence, 16 min; active compounds read high; 1 = vehicle wells, 0 = NADH-free wells;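 active means diaphorase activity raised at least twofold by the compound at 20 µM; inactive means activation factor below 2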
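System – purified diaphorase enzyme from Clostridium kluyveri · Input – enzyme 0.07 U/mL final · Also added – final NADH 0.114 mM, resazurin 0.1 mM · Measured by – fluorescence of resorufin, 544 nm excitation, 590 nm emission · Timing – 16 min enzyme reaction, ambient temperature · Measure – resorufin increase flagging diaphorase activators or reducers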
Lmaj promast – inhibitors of Leishmania major promastigote growth. inhibition, % at 10 µM. 200,000 compounds, 9% hits. Leishmania major promastigotes, resazurin fluorescence viability; in the data active means inhibition above about 50%;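 further: promastigotes grown with compound for 44 hours at 28 °C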
KCC2 sec1 – KCC2 (human) modulation, secondary assay; shares compounds with Cl transport mod; HEK293-KCC2, thallium flux, FluoZin2 fluorescence; active compounds read high; normalised thallium flux (F/F0 slope) at 10 µM; 3,700 compounds, 15% hits;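 active means thallium flux slope above the same plate's solvent-only control mean plus 3 SD; inconclusive means the two replicate wells disagree; inactive means no significant difference from solvent-only control wells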
KCC2 bumet counter – bumetanide-insensitive thallium flux in KCC2 cells with ouabain, counter-screen | 3,700 compounds, 49% hits | AID 1714 | shares compounds with Cl transport mod | normalized thallium flux at 10 µM | HEK293-KCC2 + bumetanide/ouabain, thallium flux FluoZin2; active compounds read high;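 active means thallium entry rate above the same plate's blocked-transporter control wells by more than 3 SD; inconclusive means the two repeat wells disagree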;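 further: raw slope of fluorescence over initial fluorescence between 10 and 20 s after thallium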
KCC2 secondary2 – confirmation of human KCC2 transport modulators; shares compounds with Cl transport mod; normalized thallium flux at 10 µM; 3,700 compounds, 23% hits; HEK293-KCC2, thallium flux FluoZin2 fluorescence; actives lie on both sides; F/F0 rise rate, 10–20 s post-thallium; AID 1715;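 active means thallium flux slope more than 3 SD above or below the plate's solvent-only control mean, mostly below; inconclusive means the two repeat wells disagreed; inactive means no significant shift from solvent-only controls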
HEK293 Tl flux – acts in parental HEK cells, KCC2 counter-screen | shares compounds with Cl transport mod | HEK293 parental cells, thallium flux FluoZin2, ouabain; baseline-ratio fluorescence slope, 10–20 s after thallium | thallium flux rate (normalised fluorescence) at 10 µM | 3,700 compounds, 46% hits;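 active means thallium flux rate significantly above the same plate's solvent-only control wells, beyond their mean plus 3 SD; inconclusive means the two replicate wells gave conflicting results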
KCC2 ouabain – KCC2 (human) modulation, ouabain retest; shares compounds with Cl transport mod; HEK293-KCC2, thallium flux FluoZin2 fluorescence; bidirectional: low = inhibitor, high = activator; raw Tl+ flux slope (below DMSO = inhibition, above = activation) at 10 µM; 3,700 compounds, 48% hits; AID 1717;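 active means thallium flux slope beyond 3 SD from same-plate DMSO control mean in most replicates, usually higher, sometimes lower; inconclusive means repeat tests gave conflicting results; inactive means no significant difference from controls in most replicates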;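 further: slope of initial-normalized fluorescence between seconds 10 and 20 after thallium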
HEK293 Tl flux2 – parental HEK flux effect, counter-screen 2. shares compounds with Cl transport mod. HEK293 parental, thallium flux FluoZin-2 fluorescence slope. thallium flux slope at 10 µM. 3,700 compounds, 33% hits;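 active means thallium flux slope above the same plate's solvent-control mean plus 3 SD in both duplicate wells; inconclusive means duplicate wells that disagreed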;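 further: run without ouabain in cells lacking the KCC2 cotransporter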
Each line names hits and unclear results; the compound was inactive in the other large screens (follow-up assays come after a bar, where shown). Only some compounds are listed: those with a hit (about 12% of all), similar ones and a draw of the others.

COc1ccc(C)cc1NC(=O)CN(c1ccccc1F)S(C)(=O)=O	none (no result: Cl transport mod) | KCC2 sec1 inactive | KCC2 bumet counter inactive | KCC2 secondary2 inactive | HEK293 Tl flux inactive | KCC2 ouabain inactive | HEK293 Tl flux2 inactive
COc1ccc(Nc2cc(C)nc(NCc3ccccc3)n2)cc1	none (no result: WT yeast gro inh, ROMK primary, Diaph inh CS, Diaph act CS, Lmaj promast)
COC(=O)CSc1cc(SCC(=O)OC)c(C#N)c(SCC(=O)OC)c1	Cl transport mod -3.2, Lmaj promast 64 (no result: ROMK primary) | KCC2 sec1 inactive | KCC2 bumet counter inactive | KCC2 secondary2 inactive | HEK293 Tl flux inconclusive | KCC2 ouabain inactive | HEK293 Tl flux2 inactive
Cc1cc(/C=C2\NC(=S)N(C)C2=O)ccc1N1CCCC1	Cl transport mod 6.43 | KCC2 sec1 inactive | KCC2 bumet counter 0.0118 | KCC2 secondary2 inconclusive | HEK293 Tl flux inconclusive | KCC2 ouabain inactive | HEK293 Tl flux2 inactive
c1ccc2ncc(-n3cnnn3)cc2c1	Cl transport mod 3 | KCC2 sec1 inactive | KCC2 bumet counter inactive | KCC2 secondary2 inactive | HEK293 Tl flux inactive | KCC2 ouabain inactive | HEK293 Tl flux2 inactive
CCN(CC)S(=O)(=O)c1ccc(Cl)c(OC)c1	none (no result: Cl transport mod) | KCC2 sec1 inactive | KCC2 bumet counter inactive | KCC2 secondary2 inactive | HEK293 Tl flux inactive | KCC2 ouabain inactive | HEK293 Tl flux2 inactive
O=C(CN1CCN(c2ccccn2)CC1)Nc1ccc2ccccc2c1	none (no result: Cl transport mod) | KCC2 sec1 inactive | KCC2 bumet counter inactive | KCC2 secondary2 inactive | HEK293 Tl flux inactive | KCC2 ouabain inactive | HEK293 Tl flux2 inactive
O=C1c2ccccc2C(Nc2ccc(S(=O)(=O)N3CCCCCC3)cc2)N1Cc1ccco1 (centres undefined)	Cl transport mod -5.47 (no result: ROMK primary) | KCC2 sec1 inactive | KCC2 bumet counter inactive | KCC2 secondary2 inactive | HEK293 Tl flux inactive | KCC2 ouabain 0.0162 | HEK293 Tl flux2 inactive
O=C(NC(=S)NNC(=O)c1cccs1)c1ccco1	Cl transport mod 3.63 | KCC2 sec1 0.0183 | KCC2 bumet counter 0.0294 | KCC2 secondary2 inactive | HEK293 Tl flux 0.0193 | KCC2 ouabain 0.0365 | HEK293 Tl flux2 0.0129
O=C(O)CCc1ccc(-c2ccc(F)cc2)n1CCC(=O)O	Cl transport mod 3.2 | KCC2 sec1 inactive | KCC2 bumet counter inconclusive | KCC2 secondary2 inactive | HEK293 Tl flux inactive | KCC2 ouabain inactive | HEK293 Tl flux2 inactive
Cc1ccsc1C1Nc2ccccc2C(=O)N1O (centres undefined)	none (no result: ROMK primary)
O=C(CSc1nnc(-c2ccccn2)n1Cc1ccco1)c1ccc(Cl)cc1	none (no result: Cl transport mod) | KCC2 sec1 inactive | KCC2 bumet counter inconclusive | KCC2 secondary2 inactive | HEK293 Tl flux 0.006 | KCC2 ouabain inactive | HEK293 Tl flux2 inactive
O=S(=O)(Nc1nc2ccccc2nc1N1CCN(c2ccccn2)CC1)c1ccc(Cl)cc1	Cl transport mod -3.1, Lmaj promast 66 | KCC2 sec1 inactive | KCC2 bumet counter inactive | KCC2 secondary2 0.024 | HEK293 Tl flux inactive | KCC2 ouabain inconclusive | HEK293 Tl flux2 inactive
CC(C)OC(=O)c1nn2c(C(F)(F)F)cc(-c3ccc(Br)o3)nc2c1Br	none (no result: Cl transport mod) | KCC2 sec1 inactive | KCC2 bumet counter inactive | KCC2 secondary2 inactive | HEK293 Tl flux inactive | KCC2 ouabain inactive | HEK293 Tl flux2 inactive
c1cc(CNc2ccc3c(c2)OCO3)ccn1	none (no result: ROMK primary)
